Test results published in article PMC9299227 (Diabetes, Obesity & Metabolism, 2021).

What was measured:
[1] = test system: Japanese participants with type 2 diabetes; assay: Meal intake and subjective appetite sensation; format: in vivo, human
Outline: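 Once-weekly SC test compound (5, 10 or 15 mg groups, escalated) or placebo into the abdominal wall for 8 weeks. Standardized lunch and dinner are given and intake is recorded. Hunger, fullness, satiety and prospective food consumption are rated on a 100-mm VAS before and 4-5 h after the meal. Overall score is the mean of satiety, fullness, (100 − prospective consumption) and (100 − hunger).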

[2] = test system: Japanese participants with type 2 diabetes; assay: Serum lipids; format: in vivo, human
[3] = Plasma tirzepatide pharmacokinetics, non-compartmental analysis; format: in vivo; conditions: human, sc, 5 mg
Outline: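 Noncompartmental PK on plasma drug levels after weekly SC abdominal dosing at 5 mg for weeks 1-8. Sampling spanned one 168-h interval after the day 1 dose and up to 840 h after the last dose on day 50. Steady-state CL/F and Vz/F were estimated as extravascular parameters and summarized descriptively by dose level.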

[4] = test system: participants with T2D; conditions: 26 weeks, cited from earlier work
[5] = test system: Japanese participants with type 2 diabetes; assay: Fasting plasma glucose, change from baseline versus placebo; format: in vivo, human; conditions: P < .0001
Outline: (§1)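 Randomized, participant- and investigator-blind, placebo-controlled trial. Adults aged 20-70 with T2D for ≥1 year and BMI 20-35 kg/m2; metformin or DPP-4 inhibitor withdrawn ≥28 days before dosing. Once-weekly SC abdominal-wall injections for 8 weeks, rotating four sites. Escalation: 5 mg fixed; 2.5→5→10 mg; 5→10→15 mg. Change from baseline by mixed-effects model (regimen fixed, participant random, day and regimen-by-day terms); LS means, 95% CI, P<.05.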

[6] = test system: Japanese participants with type 2 diabetes; assay: HbA1c, change from baseline versus placebo; format: in vivo, human; conditions: for HbA1c, LS mean decrease from baseline versus placebo: P < .0001
Outline: as §1

[7] = test system: Japanese participants with type 2 diabetes; assay: Safety and tolerability; format: in vivo, human
[8] = test system: Japanese participants with type 2 diabetes; assay: Body weight, change from baseline versus placebo; format: in vivo, human; conditions: P < .0001
Outline: as §1

[9] = test system: Japanese participants with type 2 diabetes; assay: Seven-point self-monitored plasma glucose; format: in vivo, human; conditions: week 2 to week 8, all doses of tirzepatide
Outline: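 Patients with T2D receive weekly SC injections of test compound (escalating to 5, 10 or 15 mg) or placebo into the abdominal wall for 8 weeks. Plasma glucose is self-monitored at seven time points across the day and profiled as an arithmetic mean at day 57. Change from baseline is analysed by mixed-effects model (regimen fixed, participant random) as LS means with 95% CI.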

[10] = 5-mg group (5 mg weeks 1-8), SC once weekly, 8 weeks, N = 11
[11] = 10-mg group (2.5 mg weeks 1-2, 5 mg weeks 3-4, 10 mg weeks 5-8), SC once weekly, N = 12
[12] = 15-mg group (5 mg weeks 1-2, 10 mg weeks 3-6, 15 mg weeks 7-8), SC once weekly, N = 16

CC[C@H](C)[C@H](NC(=O)[C@H](CC(C)C)NC(=O)[C@H](Cc1c[nH]c2ccccc12)NC(=O)[C@H](CCC(N)=O)NC(=O)[C@@H](NC(=O)[C@H](Cc1ccccc1)NC(=O)[C@H](C)NC(=O)[C@H](CCCCNC(=O)COCCOCCNC(=O)COCCOCCNC(=O)CC[C@H](NC(=O)CCCCCCCCCCCCCCCCCCC(=O)O)C(=O)O)NC(=O)[C@H](CCC(N)=O)NC(=O)[C@H](C)NC(=O)[C@@H](NC(=O)[C@H](CCCCN)NC(=O)[C@H](CC(=O)O)NC(=O)[C@H](CC(C)C)NC(=O)C(C)(C)NC(=O)[C@@H](NC(=O)[C@H](CO)NC(=O)[C@H](Cc1ccc(O)cc1)NC(=O)[C@H](CC(=O)O)NC(=O)[C@H](CO)NC(=O)[C@@H](NC(=O)[C@H](Cc1ccccc1)NC(=O)[C@@H](NC(=O)CNC(=O)[C@H](CCC(=O)O)NC(=O)C(C)(C)NC(=O)[C@@H](N)Cc1ccc(O)cc1)[C@@H](C)O)[C@@H](C)O)[C@@H](C)CC)[C@@H](C)CC)C(C)C)C(=O)N[C@@H](C)C(=O)NCC(=O)NCC(=O)N1CCC[C@H]1C(=O)N[C@@H](CO)C(=O)N[C@@H](CO)C(=O)NCC(=O)N[C@@H](C)C(=O)N1CCC[C@H]1C(=O)N1CCC[C@H]1C(=O)N1CCC[C@H]1C(=O)N[C@@H](CO)C(N)=O [tirzepatide]
Overall appetite score ([1]; average of four VAS scores, among treatment groups (Figure S5)): overall appetite score was not different among the treatment groups | Hunger and fullness scores, visual analog scale, compared with placebo ([1]; lunch and dinner, all tirzepatide dose levels (Figure S5)): numerically decreased hunger and fullness scores | Percentage of meal intake compared with placebo ([1]; week 8, standardized meals (Figure S4)): dose‐dependent decrease in the percentage of meal intake compared with placebo | Triglyceride postdose (week 8), mean (SD) ([2]; 5-mg group, predose (week 1) 204 (56) mg/dL): 161 (51) mg/dL | Triglyceride postdose (week 8), mean (SD) ([2]; 10-mg group, predose (week 1) 172 (71) mg/dL): 122 (38) mg/dL | Triglyceride postdose (week 8), mean (SD) ([2]; 15-mg group, predose (week 1) 173 (121) mg/dL): 122 (55) mg/dL | Vd/F [3]: 5.27 L | Body weight reduction ([4]; 5-, 10-, and 15-mg doses versus placebo): significant, dose‐dependent reductions in body weight for the 5‐, 10‐, and 15‐mg doses of tirzepatide versus placebo | HbA1c reduction ([4]; doses 1, 5, 10, and 15 mg, versus placebo): significant dose‐dependent reductions in HbA1c at all doses (1, 5, 10, and 15 mg) versus placebo | Fasting plasma glucose, LS mean decrease from baseline versus placebo (95% CI) ([5]; week 8, 5-mg group): 52.7 (35.9‐69.6) mg/dL | Fasting plasma glucose, LS mean decrease from baseline versus placebo (95% CI) ([5]; week 8, 10-mg group): 69.1 (52.3‐85.9) mg/dL | Fasting plasma glucose, LS mean decrease from baseline versus placebo (95% CI) ([5]; week 8, 15-mg group): 68.9 (53.2‐84.6) mg/dL | HbA1c, LS mean decreases from baseline versus placebo, across treatment groups ([6]; 8 weeks, 95% CI 1.2%-1.9%, P < .0001 for all treatment groups): up to 1.6% | HbA1c, LS mean decrease from baseline versus placebo ([6]; week 8, 5-mg group, 95% CI 0.8%-1.5%): 1.1% | HbA1c, LS mean decrease from baseline versus placebo ([6]; week 8, 10-mg group, 95% CI 0.9%-1.7%): 1.3% | HbA1c, LS mean decrease from baseline versus placebo ([6]; week 8, 15-mg group, 95% CI 1.2%-1.9%): 1.6% | Abdominal discomfort, treatment-emergent adverse event [7, 10]: 0 n (%) | Abdominal distension, treatment-emergent adverse event [7, 10]: 3 (27.3) n (%) | Blood triglycerides increased, treatment-emergent adverse event [7, 10]: 0 n (%) | Constipation, treatment-emergent adverse event [7, 10]: 0 n (%) | Decreased appetite, treatment-emergent adverse event [7, 10]: 5 (45.5) n (%) | Diarrhea, treatment-emergent adverse event [7, 10]: 0 n (%) | Dyspepsia, treatment-emergent adverse event [7, 10]: 0 n (%) | Headache, treatment-emergent adverse event [7, 10]: 0 n (%) | Lipase increased, treatment-emergent adverse event [7, 10]: 0 n (%) | Nausea, treatment-emergent adverse event [7, 10]: 1 (9.1) n (%) | Viral upper respiratory tract infection, treatment-emergent adverse event [7, 10]: 1 (9.1) n (%) | Vomiting, treatment-emergent adverse event [7, 10]: 1 (9.1) n (%) | White blood cell count increased, treatment-emergent adverse event [7, 10]: 1 (9.1) n (%) | Abdominal discomfort, treatment-emergent adverse event [7, 11]: 2 (16.7) n (%) | Abdominal distension, treatment-emergent adverse event [7, 11]: 1 (8.3) n (%) | Blood triglycerides increased, treatment-emergent adverse event [7, 11]: 0 n (%) | Constipation, treatment-emergent adverse event [7, 11]: 8 (66.7) n (%) | Decreased appetite, treatment-emergent adverse event [7, 11]: 6 (50.0) n (%) | Diarrhea, treatment-emergent adverse event [7, 11]: 3 (25.0) n (%) | Dyspepsia, treatment-emergent adverse event [7, 11]: 3 (25.0) n (%) | Headache, treatment-emergent adverse event [7, 11]: 3 (25.0) n (%) | Lipase increased, treatment-emergent adverse event [7, 11]: 1 (8.3) n (%) | Nausea, treatment-emergent adverse event [7, 11]: 0 n (%) | Vomiting, treatment-emergent adverse event [7, 11]: 1 (8.3) n (%) | White blood cell count increased, treatment-emergent adverse event [7, 11]: 0 n (%) | Abdominal discomfort, treatment-emergent adverse event [7, 12]: 4 (25.0) n (%) | Abdominal distension, treatment-emergent adverse event [7, 12]: 0 n (%) | Blood triglycerides increased, treatment-emergent adverse event [7, 12]: 1 (6.3) n (%) | Constipation, treatment-emergent adverse event [7, 12]: 8 (50.0) n (%) | Decreased appetite, treatment-emergent adverse event [7, 12]: 10 (62.5) n (%) | Diarrhea, treatment-emergent adverse event [7, 12]: 5 (31.3) n (%) | Dyspepsia, treatment-emergent adverse event [7, 12]: 0 n (%) | Headache, treatment-emergent adverse event [7, 12]: 1 (6.3) n (%) | Lipase increased, treatment-emergent adverse event [7, 12]: 2 (12.5) n (%) | Nausea, treatment-emergent adverse event [7, 12]: 2 (12.5) n (%) | Vomiting, treatment-emergent adverse event [7, 12]: 2 (12.5) n (%) | White blood cell count increased, treatment-emergent adverse event [7, 12]: 1 (6.3) n (%) | Tolerability ([7]; all tirzepatide doses (5-, 10-, 15-mg groups), SC once weekly, 8 weeks): all tirzepatide doses were well tolerated | Severe hypoglycemia or nocturnal hypoglycemia events ([7]; all treatment groups, 8 weeks): No severe hypoglycemia or nocturnal hypoglycemia events were reported | Injection-site or hypersensitivity AEs ([7]; all treatment groups, SC abdominal wall, 8 weeks): No injection‐site or hypersensitivity AEs were reported | Deaths or serious AEs ([7]; all treatment groups, SC once weekly, 8 weeks): No deaths or serious AEs occurred during the study | Systolic and diastolic blood pressure, mean predose ([7]; participants treated with tirzepatide (Figure S3)): no significant changes in blood pressure | Body weight, LS mean decrease from baseline (95% CI) versus placebo ([8]; week 8, 5-mg group): 3.4 (2.0‐4.8) kg | Body weight, LS mean decrease from baseline (95% CI) versus placebo ([8]; week 8, 10-mg group): 5.0 (3.6‐6.5) kg | Body weight, LS mean decrease from baseline (95% CI) versus placebo ([8]; week 8, 15-mg group): 6.6 (5.3‐7.9) kg | Seven-point SMPG daily profile compared with placebo [9]: improved overall daily SMPG profiles compared with placebo
